Source: ChEMBL document CHEMBL4513216, “Probing the Open Global Health Chemical Diversity Library for Multistage-Active Starting Points for Next-Generation Antimalarials” (ACS Infect Dis, 2020)

Assay: Toxicity liver stage against HepG2, at 10uM
Type: cell-based
Design: test concentration 10 uM, cell line HepG2-A16-CD81EGFP
Conditions: human, HepG2-A16-CD81EGFP cells; read-out: INHIBITION
Procedure, shortened: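 Uninfected HepG2-A16-CD81EGFP cells, 3 × 10^3 per well, 1536-well, plated on prespotted compound at 10 μM final, parasite-free screening media added to match infected plates; puromycin 10 μM positive, DMSO 0.5% negative; run in parallel with 48 h PbLuc assay at 37 °C, 5% CO2; viability by CellTiter-Glo luminescence, normalized to controls.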

| SMILES | cytotoxicity at 10 µM |
| --- | --- |
| Cc1c(C)n2c(SCC(=O)N3CCC(C)CC3)nnc2[nH]c1=O | 0.351% |
| COc1ccc(NC(=O)CSc2nc(C)cc(C)n2)cn1 | -0.384% |
| CCOc1ccc(Oc2cc(CN)ccn2)cc1 | 0.102% |
| O=c1c2ccccc2nnn1CN(CC1CCOC1)C1CC1 (configuration not stated) | -0.543% |
| COc1ccc2nc3n(c2c1)[C@@H](CNC(=O)c1cncnc1)COC3 | 0.488% |
| Fc1ccc2c(c1)nc1n2[C@@H](CNCc2nccs2)COC1 | 1.07% |
| COCC(=O)N[C@H]1C[C@H]2C(=O)NC[C@@H](CCC(=O)NC3CC3)N2C1 | 10.7% |
| CCC(C)NC(=O)CCn1ccc(C)n1 (configuration not stated) | -0.634% |
| N#CCCN(CC1CCCO1)C(=O)c1ccc(C#N)cc1 (configuration not stated) | -2.45% |
| CC(C)(C)c1csc(CCNC(=O)[C@H](c2ccccc2)n2cnnn2)n1 | 2.07% |
| Cc1nnc(CNC(=O)C2CSCCC(=O)N2)o1 (configuration not stated) | -10.1% |
| O=C(c1ccc[nH]1)N1CC2(CCN(c3ncccn3)C2)C1 | 2.26% |
| CCn1nnc2c1CCN(C(=O)c1ccc3c(c1)OCO3)C2COC (configuration not stated) | 6.43% |
| Cc1nc(C)c2c(n1)CCN(Cc1ccsc1)CC2 | -126% |
| CCS(=O)(=O)N1Cc2ccnn2CC(c2nc(C)no2)C1 (configuration not stated) | 6.86% |
| CO[C@H]1CC[C@H]2[C@H]1OCCN2C(=O)C1=CCCC1 | -131% |
| O=C(O)c1nnn(-c2ccc(Cl)c(C(F)(F)F)c2)c1-c1ccncc1 | 8.63% |
| COc1ccccc1Nc1nc2c(C)nn(C)c2c(=O)n1C | 2.56% |
| Cn1c(=O)oc2ccc(S(=O)(=O)N3CCC(c4ccccc4)C3)cc21 (configuration not stated) | 5.43% |
| Cc1nn(CC(=O)N2CCN(Cc3cnn(C)c3C)CC2)cc1Br | -7.55% |
| N#Cc1c[nH]nc1NCc1ccc2c(c1)OCO2 | -8.75% |
| COCCC(=O)N1Cc2nc3c(C)c(-c4cccs4)nn3c(O)c2C1 | -1.19% |
| C[C@@H]1CN(Cc2ccco2)CCN1C(=O)Cc1ccccc1F | 4.94% |

| SMILES | cytotoxicity at 10 µM |
| --- | --- |
| O=C1NC2(CCCN(C(=O)CCn3cncn3)C2)Oc2ccccc21 (configuration not stated) | 3.08% |
| COc1cc2c(cc1CCC(=O)O)CCC2 | 1.11% |
| Cc1cc(-c2ccccc2)nc(C2CCCN2S(C)(=O)=O)n1 (configuration not stated) | 3.5% |
| Cc1cc(C)n2ncc(CN3C[C@@H](O)[C@H](Oc4ccccc4)C3)c2n1 | -33% |
| CCCNC(=O)c1cc(C2CCCN(Cc3ccccn3)C2)no1 (configuration not stated) | -32% |
| O=S(=O)(N1CCOCC1)N1CCCC1Cn1cccn1 (configuration not stated) | -8.18% |
| Cn1ccc(C(=O)N2CCOC(c3ccccn3)C2)cc1=O (configuration not stated) | -31.4% |
| CCc1ccccc1Nc1noc2c1CN(C(=O)CCOC)CC2 | -16.6% |
| COCCN1CCC(c2cncc(-c3cccc(Cl)c3)n2)CC1 | -29.9% |
| Cn1cnc(CNC(=O)c2ccccc2-n2cc(CN)cn2)c1 | -16.9% |
| O=C(O)COc1ccccc1CN1CCCC1c1ccncn1 (configuration not stated) | -29.2% |
| CCS(=O)(=O)NCCNc1c(C#N)cnc2c(F)cc(F)cc12 | 16.2% |
| CCOc1cccc(NCc2cnc(N3CCN(C)CC3)nc2)n1 | 1.75% |
| CCN(CC)S(=O)(=O)NC(=O)c1cc(C)n(-c2ccccc2)n1 | -9.68% |
| Cc1cc(-n2c(C)cn(CN(C)Cc3ccccc3)c2=O)no1 | 10.3% |
| FC(F)(F)CCN(Cc1ccon1)C1CCC1 | 1.19% |
| Cc1ccc(NC(=O)C2CCCN2C(=O)C2CC2)nc1 (configuration not stated) | -2.15% |
| Cc1cc(C2CCCN2Cc2cc(-c3ccco3)on2)on1 (configuration not stated) | 1.6% |
| Cc1nnc(N2CCc3cncnc3C2)c(C#N)c1C | -154% |
| CNC(=O)c1cccc(CN2CCC(N(C)Cc3noc(C)n3)C2)c1 (configuration not stated) | 4.37% |
| CCOCCCOC(=O)c1ccc2c(c1)[nH]c(=O)n2C | 3.54% |
| Fc1ccccc1CN1CCC(c2n[nH]c(C3CC3)n2)CC1 | 6.21% |
| CS(=O)(=O)Nc1cccc(CNC(=O)CCc2ccsc2)c1 | 2.24% |

| SMILES | cytotoxicity at 10 µM |
| --- | --- |
| CCNC(=O)C1CCCN(c2cccc(C(F)(F)F)n2)C1 (configuration not stated) | 3.4% |
| CCOCCN1CCN(CCc2nc3ccccc3c(=O)[nH]2)CC1 | 4.12% |
| COc1cc(CN(C)C(=O)NCc2nccs2)ccc1SC | -7.66% |
| NCC1(c2cccc(C(F)(F)F)c2)CCC1 | -4.27% |
| CCCOc1ccc(Cl)cc1NC(=O)NCCC(=O)N(C)C | -0.734% |
| NC(=O)c1cnc(NC2CCN(c3ccccn3)CC2)c(Cl)c1 | 13.8% |
| CCOCCC(=O)Nc1cc(C)cnc1OC | 18.9% |
| CCN(C(C)=O)C(c1cccnc1)c1cc(C)cc(C)c1 (configuration not stated) | 6.72% |
| O=C(NC1CCCN(c2ccc(OC(F)F)cc2)C1)c1cnc[nH]1 (configuration not stated) | -2.15% |
| NS(=O)(=O)N1CCC(CSc2ccccc2)C1 (configuration not stated) | -9.8% |
| CCOC(C)c1nc(Cn2cccn2)cs1 (configuration not stated) | 1.04% |
| CCN(C(=O)Nc1nncs1)C(C)c1cccc(OC)c1 (configuration not stated) | 4.84% |
| CN(CC(N)=O)C(=O)C1Cc2cc(Cl)ccc2O1 (configuration not stated) | 2.93% |
| Cc1cc(C2CCCN2c2ncc(C(N)=O)cc2Cl)no1 (configuration not stated) | -4.57% |
| Cc1cc(C(=O)NCCN2CCCC(C)C2)nn1C(C)(C)C (configuration not stated) | 9.34% |
| CCNc1cc2c(nn1)CCN(C(=O)c1ccc(-n3cccn3)nc1)C2 | 5.05% |
| CN(Cc1ccncc1)C(=O)Nc1cnn(CC2CCCO2)c1 (configuration not stated) | -0.291% |
| Cc1noc([C@]23COC[C@H]2CN(C(=O)COC2CCCC2)C3)n1 | -104% |
| Cc1cccc(CN2CC[C@@H]3O[C@@H](C(=O)N4CCN(C)CC4)C[C@@H]32)n1 | 1.04% |
| COCC1COCCC12CCN(S(=O)(=O)c1ccc(C)cc1)CC2 (configuration not stated) | 4.79% |
| Cn1ncc2c1C(COCC1CC1)CN(Cc1ccc(F)cc1)C2 (configuration not stated) | 1.23% |
| COc1ccccc1-n1nc(CC(C)C)nc1CSc1nnc(N)s1 | 1.62% |
| CCCn1cc(C(=O)NCCC(=O)NC2CCCCC2)c(C)n1 | -3.31% |

| SMILES | cytotoxicity at 10 µM |
| --- | --- |
| CCCn1ncc(C(=O)N2CCN([C@H]3CCCC[C@@H]3O)CC2)c1C | -137% |
| CCN(C)S(=O)(=O)N1CCCC(c2cccc(C(=O)O)c2)C1 (configuration not stated) | 0.91% |
| Cc1ccccc1NC(=O)N1CCN(C(=O)C2CC2)[C@@H]2CS(=O)(=O)C[C@@H]21 | 2.78% |
| c1ccc(Cc2n[nH]c(C3CCOC3)n2)cc1 (configuration not stated) | 1.06% |
| COc1cc(C)c(C2CC(=O)Nc3cc(NS(C)(=O)=O)ccc32)cc1C (configuration not stated) | -15% |
| Cc1nc[nH]c1CN(C)Cc1cnn(-c2ccc(F)cc2)c1 | 0.345% |
| CNc1ncc(C(=O)N2CCC(c3ccccc3C(=O)O)C2)cn1 (configuration not stated) | -7.67% |
| c1cncc(Cc2nnc3n2CCN(CC2CCOC2)CC3)c1 (configuration not stated) | -2.11% |
| COC(=O)CCCNC(=O)c1cc(COc2cncc(Cl)c2)on1 | 8.23% |
| CN1CC2(CCN(C(=O)c3[nH]cnc3-c3ccccc3)C2)OC1=O (configuration not stated) | 4.43% |
| CCCOCC(=O)N1CCc2nc(NC)nc(C(=O)N3CCCC3)c2C1 | -109% |
| Nc1nc2c(c(N3CCOCC3)n1)CCN(C(=O)c1ccc[nH]1)CC2 | -2.02% |
| COCCN1CCCC2(CCN(c3ncc(Cl)cc3Cl)C2)C1=O (configuration not stated) | 9.44% |
| Cc1cc(C)c(C(=O)N2CCOC(CCN(C)C)C2)o1 (configuration not stated) | -1.92% |
| Cc1cc(N2CC[C@H](O)C2)n2nc(C)c(C)c2n1 | -3.62% |
| CC(Oc1ccc2c(c1)OCO2)C(=O)N1CCC(N2CCCC2)CC1 (configuration not stated) | -4.63% |
| O=C1[C@@H]2CN(c3ncc(Cl)cc3F)C[C@]2(C(=O)O)CN1CC1CC1 | -0.33% |
| COc1cccc([C@@H]2CCN(Cc3c[nH]c(C)n3)C[C@H]2O)c1 | -2.89% |
| Cc1nsc(NC(=O)N2CCC(C(C)(C)O)CC2)n1 | 17.5% |
| O=C(O)C(c1ccc2c(c1)OCCO2)N1CCCCCC1 (configuration not stated) | -3.26% |
| O=C(CCc1ccc(O)cc1)N1CCC(Cc2ccc(CO)cc2)C1 (configuration not stated) | 14.8% |
| CCCc1nc(C(C)(C)NC(=O)C2CC(=O)N(CC(C)C)C2)no1 (configuration not stated) | -5.31% |
| Cc1ccc(-c2cc(CNC(=O)N3CCSCC3)on2)cc1 | 2.7% |

| SMILES | cytotoxicity at 10 µM |
| --- | --- |
| O=C1C(NCc2nnc3n2CCCC3)CCCN1c1ccccc1 (configuration not stated) | -9.69% |
| N#Cc1cccnc1N1CCC(C2CCCCCN2C(N)=O)CC1 (configuration not stated) | -2.51% |
| CCc1nnc2n1CCN(Cc1ncc(-c3ccc(Cl)cc3)o1)C2 | -9.66% |
| CC(Cn1ccnc1)NC(=O)NCCc1ccc(Cl)s1 (configuration not stated) | -12.4% |
| COc1cccc(-n2c(C)cc(C(=O)NCCCC(N)=O)c2C)c1 | -11.9% |
| COc1ccc(C(=O)NC(CC(=O)O)c2cccs2)c(OC)c1 (configuration not stated) | -0.463% |
| CSC(C)C(=O)N1CCCN(Cc2nccn2C)CC1 (configuration not stated) | -11.6% |
| CN1CCCN(C(=O)NCCNc2cnccn2)CC1 | -3.4% |
| Cc1noc(C)c1CCC(=O)N1CCCN(Cc2cscn2)CC1 | -4.51% |
| COc1cccc(CCC(=O)N2CCCCC2Cn2cccn2)c1 (configuration not stated) | -11.3% |
| CCN(CC)CCn1c(=O)oc2ccccc21 | 2.96% |
| CC1c2ncc(CNC(=O)C3CC3)n2CCN1Cc1cccnc1 (configuration not stated) | -3.76% |
| c1cnc(N2CCC3(CCN(CC4CC4)CC3)CC2)nc1 | 0.77% |
| Cc1nc(COC[C@@]23CCC[C@@H]2CN(CC2CCOCC2)C3)cs1 | 7.98% |
| CN(C[C@@H]1CCC[C@@H]2CN(Cc3cccnc3)C[C@@H]21)C1CC1 | 8.01% |
| CC(=O)N1CCCC2(C1)CN(c1ncc(C)cn1)CCO2 (configuration not stated) | 14% |
| O=C(Nc1cc(C(F)(F)F)c[nH]c1=O)C1CCCCN1 (configuration not stated) | -0.924% |
| O=C([C@@H]1COC[C@H]2CN(C3CCOCC3)C[C@H]21)N1CCOCC1 | -4.14% |
| Cn1nc(Cn2cccc2)c2c1CN(Cc1ccsc1)C2 | -133% |
| CCn1cc(-n2cc3nc(N4CCN(C)CC4)[nH]cc-3c2=O)cn1 | 1.54% |
